High-throughput results from PubChem BioAssay.
NPY-Y2 antag = NPY-Y2 receptor antagonists, primary screen, cell-based; NPY-Y2 expressing cells, antagonist mode; 0.99% of 140,000 active; inhibition, % at 2.7 µM; in the data active = inhibition above about 17%;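 note: 0% = vehicle with agonist challenge and 100% = reference antagonist with challenge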
NPY Y1 blocker = NPY-Y1 receptor antagonists, primary screen, cell-based; AID 1040, 2008; Neuropeptide Y receptor type 1 (Homo sapiens), P25929; 1% of 200,000 active; inhibition, % at 3.6 µM; HEK293-CNG Y1 cells, membrane potential fluorescence; NPY at EC95, then isoproterenol;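 active = inhibition above the campaign mean inhibition of all tested compounds plus 3 SD, cut at about 20% in these data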;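 note: 0% = DMSO wells given NPY plus isoproterenol and 100% = isoproterenol alone without NPY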
Target sequence (P25929 whole entry, looked up): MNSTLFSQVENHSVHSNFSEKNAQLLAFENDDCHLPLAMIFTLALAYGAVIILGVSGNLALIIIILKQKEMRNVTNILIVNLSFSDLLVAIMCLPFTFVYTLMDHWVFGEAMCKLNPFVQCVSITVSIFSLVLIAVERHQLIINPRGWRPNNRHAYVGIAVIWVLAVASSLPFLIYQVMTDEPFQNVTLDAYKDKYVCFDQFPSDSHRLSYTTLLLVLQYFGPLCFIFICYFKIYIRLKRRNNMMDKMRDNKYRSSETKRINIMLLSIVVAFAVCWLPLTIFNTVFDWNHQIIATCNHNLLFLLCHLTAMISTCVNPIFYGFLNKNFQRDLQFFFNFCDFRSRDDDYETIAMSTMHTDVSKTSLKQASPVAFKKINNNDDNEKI
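System: HEK293 cells with Y1 receptor plus CNG channel / Probe or stimulus: NPY 25 nM then isoproterenol 1 µM plus Ro 20-1724 25 µM / Compound: one concentration, 3.6 µM, in 0.4% DMSO / Schedule: compound incubation 1 h at room temperature, readout 45 min post-stimulation / Measured by: membrane potential fluorescence / Read-out: % inhibition of NPY effect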
S1P4 antagonist = S1P4 receptor antagonists, primary screen, cell-based | Sphingosine 1-phosphate receptor 4 (Homo sapiens), O95977 | AID 1510, 2009 | inhibition, % at 4.98 µM | S1P4-expressing cells, antagonist mode, reporter read-out | 0.26% of 220,000 active; in the data active = inhibition above about 29%;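 note: 0% = wells stimulated with agonist and 100% = vehicle wells without agonist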
NPY-Y1 PAM-ag = NPY-Y1 receptor potentiators or agonists, primary screen, cell-based. 0.37% of 220,000 active. activation, % at 3.6 µM. Neuropeptide Y receptor type 1 (Homo sapiens), P25929. NPY-Y1 expressing cells, potentiator/agonist activation; in the data active = activation above about 33%, passing the limit was not always enough;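 note: cells stimulated with NPY at EC10 then isoproterenol at EC100; 0% = low agonist plus stimulus and 100% = saturating agonist plus stimulus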
NPY-Y2 PAM-ag = NPY-Y2 potentiators or agonists, primary screen, cell-based; Neuropeptide Y receptor type 2 (Homo sapiens), P49146; cells expressing NPY-Y2, potentiator/agonist read-out; activation, % at 3.6 µM; 0.45% of 220,000 active; AID 1359, 2008; in the data active = activation above about 27%;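 note: cells stimulated with NPY near EC25 plus isoproterenol at EC100; 0% = vehicle plus submaximal agonist and 100% = vehicle plus saturating agonist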
S1P4 agonist = S1P4 receptor agonists, primary screen, cell-based; activation, % at 4.98 µM; S1P4-expressing cell line, agonist reporter assay; 0.35% of 220,000 active; in the data active = activation above about 11%;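 note: 0% = DMSO vehicle and 100% = reference agonist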
* hit, by the source's call. Only some compounds are listed: those with a hit (about 2.4% of all), similar ones and a draw of the others.

Results for OCCC1CN(Cc2nc3ccc(F)cc3[nH]2)CCN1C1CCCC1 (configuration not stated) ?
S1P4 antagonist: -3; NPY-Y1 PAM-ag: -5; NPY-Y2 PAM-ag: -28; S1P4 agonist: 2

What do the screens show for `COc1ccccc1-n1c(SCC(N)=O)nnc1-c1ccccc1`?
NPY-Y2 antag: 4; NPY Y1 blocker: -4; S1P4 antagonist: -3; NPY-Y1 PAM-ag: 13; NPY-Y2 PAM-ag: 12; S1P4 agonist: 0

What do the screens show for `COc1ccc(NC(=O)C(CC(=O)O)Cc2ccc(C)cc2)cc1` (configuration not stated)?
NPY Y1 blocker: 5; S1P4 antagonist: -11; NPY-Y1 PAM-ag: -12; NPY-Y2 PAM-ag: -5; S1P4 agonist: 0

How did Cc1cccc(NS(=O)(=O)c2ccc(NC(=O)CN(c3cc([N+](=O)[O-])ccc3C)S(C)(=O)=O)cc2)c1 do in these assays?
NPY-Y2 antag: -5; NPY Y1 blocker: -13; S1P4 antagonist: 4; NPY-Y1 PAM-ag: 50*; NPY-Y2 PAM-ag: 42*; S1P4 agonist: -2

Results for COc1ccccc1N1CCN(C(=O)c2ccc3[nH]c4c(c3c2)CC(C)CC4)CC1 (configuration not stated) ?
NPY-Y2 antag: 1; NPY Y1 blocker: -4; S1P4 antagonist: -23; NPY-Y1 PAM-ag: 3; NPY-Y2 PAM-ag: -6; S1P4 agonist: -1

What do the screens show for `C/C(=N\NC(=O)c1ccccc1)c1ccc2c(c1)OCO2`?
NPY-Y2 antag: 6; NPY Y1 blocker: 0; S1P4 antagonist: -7; NPY-Y1 PAM-ag: 5; NPY-Y2 PAM-ag: -4; S1P4 agonist: -2

Results for N#Cc1ccc(CSc2nnc(Cc3cccs3)n2Cc2ccco2)cc1 ?
NPY-Y2 antag: 17; NPY Y1 blocker: 23*; S1P4 antagonist: 2; NPY-Y1 PAM-ag: -34; NPY-Y2 PAM-ag: -23; S1P4 agonist: -2

What do the screens show for `CC1=NN(c2ccc(Cl)cc2)C(=O)/C1=C\c1cccn1-c1ccc(S(N)(=O)=O)cc1`?
NPY-Y2 antag: -6; NPY Y1 blocker: -17; S1P4 antagonist: 8; NPY-Y1 PAM-ag: 60*; NPY-Y2 PAM-ag: 49*; S1P4 agonist: 0

What do the screens show for `Cc1ccccc1OCC(O)CN(Cc1ccccc1O)C1CCCCC1` (configuration not stated)?
NPY Y1 blocker: 20*; S1P4 antagonist: -14; NPY-Y1 PAM-ag: 19; NPY-Y2 PAM-ag: 13; S1P4 agonist: 0

How did CC(NCc1cccs1)C(=O)NC1CCCCC1 (configuration not stated) do in these assays?
NPY Y1 blocker: -2; S1P4 antagonist: 12; NPY-Y1 PAM-ag: 14; NPY-Y2 PAM-ag: -4; S1P4 agonist: 0

How did O=C(NC(c1ccc(Cl)cc1)c1c(O)ccc2ccccc12)c1ccccc1 (configuration not stated) do in these assays?
NPY-Y2 antag: -6; NPY Y1 blocker: -13; S1P4 antagonist: 20; NPY-Y1 PAM-ag: 41; NPY-Y2 PAM-ag: 43*; S1P4 agonist: 0

How did Cc1cc(C(=O)CSc2nnc(-c3cccnc3)n2-c2ccccc2F)c(C)n1C do in these assays?
NPY-Y2 antag: -1; NPY Y1 blocker: -5; S1P4 antagonist: -54; NPY-Y1 PAM-ag: 16; NPY-Y2 PAM-ag: -6; S1P4 agonist: 27*

What do the screens show for `Cc1ccc(-c2cc(C(F)F)n3ncc(C(=O)N4CCN5CCCC5C4)c3n2)cc1` (configuration not stated)?
NPY-Y2 antag: 19*; NPY Y1 blocker: 21*; S1P4 antagonist: -48; NPY-Y1 PAM-ag: -76; NPY-Y2 PAM-ag: -39; S1P4 agonist: 0

How did CC(=O)Nc1ccc(OCC(O)CNC2CCCC2)cc1 (configuration not stated) do in these assays?
NPY-Y2 antag: 1; NPY Y1 blocker: 4; S1P4 antagonist: -11; NPY-Y1 PAM-ag: -5; NPY-Y2 PAM-ag: -3; S1P4 agonist: 2

How did CCCCn1cnc2c(c(-c3ccccc3)c(-c3ccccc3)n2Cc2ccco2)c1=N do in these assays?
S1P4 antagonist: 11; NPY-Y1 PAM-ag: 52*; NPY-Y2 PAM-ag: 52*; S1P4 agonist: 0

Results for COc1ccc(NC(=O)NC23CC4(C)CC(C)(CC(C)(C4)C2)C3)cc1 ?
NPY-Y2 antag: 0; NPY Y1 blocker: -1; S1P4 antagonist: 1; NPY-Y1 PAM-ag: -9; NPY-Y2 PAM-ag: -4; S1P4 agonist: 0

What do the screens show for `CCC(c1nnc(SCC(=O)Nc2ccc(Cl)cc2C(F)(F)F)n1C1CCCCC1)N(C)C` (configuration not stated)?
NPY-Y2 antag: 3; NPY Y1 blocker: -2; S1P4 antagonist: -2; NPY-Y1 PAM-ag: 0; NPY-Y2 PAM-ag: -5; S1P4 agonist: 0
